Source: PubChem (Johns Hopkins Ion Channel Center)
Sampled rows, rich in hits. Any-hit rate of the full collection: about 3.8%.
KCNK3 block: human KCNK3 channel inhibitors, primary screen, CHO cells, FluxOR thallium flux, B-score. 340,000 tested, 0.84% active. AID 602410, 2012. FluxOR fluorescence; stronger effect = lower value. Potassium channel subfamily K member 3 (Homo sapiens), O14649. B-score at 10 µM;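 active means B-score under library mean minus 4 SD, starting fluorescence ratio at most library mean plus 5 SD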;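 further: more negative B-score means stronger inhibition of thallium flux through KCNK3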
hERG rescue: hERG rescue from dofetilide block, primary screen, cell-based, CHO-hERG, FluxOR thallium flux, dofetilide IC70 | dofetilide IC70 present | Voltage-gated inwardly rectifying potassium channel KCNH2 (Homo sapiens), Q12809 | AID 1511, 2009 | activation (rescue from dofetilide block), less the hit threshold, % at 10 µM | 310,000 tested, 0.51% active;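 active means activation above the mean of controls blocked by dofetilide plus 5 SD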;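 further: thallium influx through hERG after potassium depolarization seen as dye fluorescence rise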
KCNK9 block: KCNK9 potassium channel inhibitors, primary screen, HEK293 cells, thallium flux; FluxOR thallium flux fluorescence; stronger effect = lower value; B-score at 10 µM; 310,000 tested, 1.2% active;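 active means ratio B-score over 3 SD below the library mean, with starting fluorescence within 5 SD of its mean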;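 further: negative B-score means less thallium flux so channel inhibition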
KCNQ1 block: inhibitors of human KCNQ1 channel, primary screen, cell-based, thallium flux, high-throughput; CHO-K1 KCNQ1, FluxOR thallium flux fluorescence; stronger effect = higher value; 310,000 tested, 1.3% active; B-score at 10 µM; Potassium voltage-gated channel subfamily KQT member 1 (Homo sapiens), P51787;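 active means compounds whose thallium flux B-score, printed positive for inhibition, exceeds three library SD while starting fluorescence stays within three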;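 further: channel opened by potassium depolarization with thallium stimulus after 20 min compound exposure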
KCNQ1 pot: potentiators or activators of KCNQ1 channel, primary screen, cell-based, thallium flux, high-throughput | Potassium voltage-gated channel subfamily KQT member 1 (Homo sapiens), P51787 | CHO-K1 KCNQ1, thallium flux FluxOR fluorescence; stronger effect = higher value | B-score at 10 µM | 310,000 tested, 0.35% active;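 active means fluorescence ratio B-score, a plate-corrected score, at least three library SD, with initial intensity B-score within 5 SD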
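Material: CHO-K1 cells stably expressing KCNQ1. Medium: assay buffer for compound exposure, DMSO matched across wells. Reagent: K+/Tl+ depolarizing stimulus. Compound dosing: single-concentration screen. Times: 37 °C overnight plating, 90-min dark dye load, 20-min compound pretreatment. Technique: FluxOR Tl+ flux fluorescence.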
Kir21 inh: inhibitors of mouse Kir2.1 inward-rectifier potassium channel | Inward rectifier potassium channel 2 (Mus musculus), P35561 | HEK293-Kir2.1, FluxOR thallium flux fluorescence; stronger effect = lower value | 310,000 tested, 0.85% active | B-score at 10 µM;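 active means fluorescence ratio B-score at or below minus 3 SD of library scores, with starting-brightness B-score within 2 SD, cut at about -4.2 in these data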;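 further: channel flux triggered by added potassium and thallium sulfate stimulus; B-score of peak minus minimum fluorescence over baseline after thallium stimulus; more negative B-score means stronger Kir2.1 block with less thallium influx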
Target sequence (P35561 whole entry, looked up): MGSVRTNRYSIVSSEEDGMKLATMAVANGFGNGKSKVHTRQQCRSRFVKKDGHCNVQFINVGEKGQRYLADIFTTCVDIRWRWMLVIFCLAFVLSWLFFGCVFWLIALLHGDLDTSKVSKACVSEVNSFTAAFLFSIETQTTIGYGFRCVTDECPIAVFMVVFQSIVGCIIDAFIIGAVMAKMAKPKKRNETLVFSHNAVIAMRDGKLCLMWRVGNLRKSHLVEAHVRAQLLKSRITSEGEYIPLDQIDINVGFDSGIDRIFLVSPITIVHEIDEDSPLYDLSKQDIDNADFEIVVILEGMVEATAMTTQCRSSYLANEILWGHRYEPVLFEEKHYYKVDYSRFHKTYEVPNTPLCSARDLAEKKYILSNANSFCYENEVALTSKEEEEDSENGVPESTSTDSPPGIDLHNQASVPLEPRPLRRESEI
KCNK9 block conf: KCNK9 potassium channel inhibitors, confirmation, HEK293 cells, thallium flux, duplicate; 4,900 tested, 43% active; AID 492992, 2010; FluxOR thallium flux fluorescence; inhibition, % at 10 µM; shares compounds with KCNK9 block;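 active means thallium signal inhibited by more than 5 SD of the compound-free buffer control wells, on both duplicate plates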;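 further: 0% = assay buffer control wells without compound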
Kir2-1 spec: mouse Kir2.1 channel inhibition, confirmation, selectivity assay for KCNK9 modulator project, cell-based, HEK293, thallium flux; 4,900 tested, 4% active; inhibition, % at 10 µM; Kir2.1 cells, FluxOR thallium flux fluorescence; shares compounds with KCNK9 block;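 active means thallium signal drop more than 5 SD beyond the mean of the no-compound control wells, seen in both duplicate plates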;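 further: signal is fluorescence rise after thallium addition divided by baseline fluorescence; plate controls were assay buffer only for no effect and full block by chlorpromazine control for full effect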
KCNK9 uninduced: thallium flux in non-induced HEK293 cells, confirmation, counter-screen for KCNK9 inhibitor project, cell-based, second counter screen, non-induced KCNK9-HEK293; shares compounds with KCNK9 block; FluxOR thallium flux; inhibition, % at 10 µM; 4,900 tested, 40% active; AID 492997, 2010;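 active means thallium signal drop beyond 5 SD of the untreated control mean, on both duplicate plates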;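 further: plate controls were buffer only IC0 wells for no effect and SID17386958 at its maximal inhibitory level for full effect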
KCNK3 inh conf: retest of human KCNK3 channel inhibitors, confirmation, CHO cells, FluxOR thallium flux, triplicate; 2,400 tested, 99% active; ratio percent of control, % at 10 µM; shares compounds with KCNK3 block; FluxOR fluorescence; 0% buffer, 100% carvedilol maximal block;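 active means ratio percent of control, averaged over triplicates, above buffer control mean plus 5 SD, cut at about 64% in these data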;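 further: ratio is the fluorescence rise from min to max over baseline after thallium stimulus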
KCNK3 uninduced: thallium flux inhibition in non-induced cells, primary screen, counter-screen for KCNK3 inhibitor project, cell-based, non-induced KCNK3 line, FluxOR thallium, triplicate. shares compounds with KCNK3 block. non-induced KCNK3 parental cells; stronger effect = lower value. thallium flux ratio (lower = more inhibition) at 10 µM. 2,400 tested, 40% active. AID 651747, 2012;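 active means thallium flux ratio, averaged over three wells, more than 5 SD below the buffer control mean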;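 further: host cells are CHO cells without KCNK3 induction; ratio is peak minus trough fluorescence over baseline then normalized to buffer controls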
* hit, by the source's call.

CC(C)C(CCNC1CCN(C)CC1)c1ccc(Cl)cc1 (configuration not stated) was read as KCNK3 block inactive, hERG rescue -6, KCNK9 block inactive, KCNQ1 block inactive, KCNQ1 pot inactive and Kir21 inh -1.4.
CCOc1cccc2sc(N(CCN(C)C)C(=O)c3ccc4ccccc4c3)nc12 was read as KCNK3 block -9.6*, hERG rescue -23, KCNK9 block -9.4*, KCNQ1 block inactive, KCNQ1 pot inactive, Kir21 inh -1.4, KCNK9 block conf 36%*, Kir2-1 spec inactive, KCNK9 uninduced inactive, KCNK3 inh conf 118* and KCNK3 uninduced inactive.
Screening COc1ccc(OC)c2c1C(=O)C(Cl)=C(Cl)C2=O returned KCNK3 block -8.9*, hERG rescue -30, KCNK9 block -9.8*, KCNQ1 block 10*, KCNQ1 pot inactive, Kir21 inh -4.3*, KCNK9 block conf 58%*, Kir2-1 spec 41%*, KCNK9 uninduced 87%*, KCNK3 inh conf 151* and KCNK3 uninduced 0.089*.
`COCCCN(C(=O)Cc1coc2cc(C)c(C)cc12)c1c(N)n(Cc2ccccc2)c(=O)[nH]c1=O` gave KCNK3 block inactive, hERG rescue -13, KCNK9 block inactive, KCNQ1 block inactive, KCNQ1 pot inactive and Kir21 inh 1.1.
Screening CCN(CCn1cccn1)Cc1c(C(=O)N2C[C@@H](C)O[C@@H](C)C2)nc2ccc(Cl)cn12 returned KCNK3 block inactive, hERG rescue -2, KCNK9 block inactive, KCNQ1 block inactive, KCNQ1 pot inactive and Kir21 inh -0.57.
For COc1ccccc1OCC(=O)Nc1cccc(-c2nc3ccccc3o2)c1 the results were KCNK3 block inactive, hERG rescue -3, KCNK9 block -12*, KCNQ1 block inactive, KCNQ1 pot inactive, Kir21 inh -0.9, KCNK9 block conf 45%*, Kir2-1 spec inactive, KCNK9 uninduced inactive, KCNK3 inh conf 114* and KCNK3 uninduced inactive.
`c1coc(CN(Cc2ccco2)c2ncnc3c2oc2ccccc23)c1` gave KCNK3 block -12*, hERG rescue -9, KCNK9 block -18*, KCNQ1 block inactive, KCNQ1 pot inactive, Kir21 inh 0.05, KCNK9 block conf 70%*, Kir2-1 spec inactive, KCNK9 uninduced inactive, KCNK3 inh conf 139* and KCNK3 uninduced 0.14*.
Cc1cc(C)cc(NC(=S)NC2CC3CCC(C2)N3Cc2ccco2)c1 (configuration not stated) was read as KCNK3 block inactive, hERG rescue -12, KCNK9 block inactive, KCNQ1 block inactive, KCNQ1 pot inactive and Kir21 inh -1.1.
